Experimental data reported in ChEMBL document CHEMBL4002555, “Bioactive Pentacyclic Triterpenoids from the Leaves of Cleistocalyx operculatus” (J Nat Prod, 2016).
pIC50: −log10 of the molar value.

Legend:
[1] = Cytotoxicity against mouse RAW264.7 cells assessed as growth inhibition at 2 uM after 72 hrs by MTT assay relative to control; assay type: cell-based; details: read-out: GI
RAW264.7 [2] = assay: Anti-inflammatory activity in mouse RAW264.7 cells assessed as inhibition of LPS-induced TNF-alpha production at 2 uM pretreated for 1 hr followed by LPS stimulation measured after 24 hrs by ELISA relative to control; assay type: functional
Method in brief: (§1)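 LPS-stimulated RAW 264.7 macrophages, with IL-6 and TNF-α production read separately. Test concentrations were 0.4, 2, 10 and 50 μM, and dexamethasone was the reference drug. Results are given as percent inhibition of cytokine production.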

RAW264.7 [3] = assay: Anti-inflammatory activity in mouse RAW264.7 cells assessed as inhibition of LPS-induced IL-6 production at 0.4 uM pretreated for 1 hr followed by LPS stimulation measured after 24 hrs by ELISA relative to control; assay type: functional; method in brief: as §1
RAW264.7 [4] = assay: Anti-inflammatory activity in mouse RAW264.7 cells assessed as inhibition of LPS-induced IL-6 production at 2 uM pretreated for 1 hr followed by LPS stimulation measured after 24 hrs by ELISA relative to control; assay type: functional; method in brief: as §1
NCI-N87 = assay: Cytotoxicity against human NCI-N87 cells after 72 hrs by MTT assay; assay type: functional, cell-based; details: NCI-N87, 72 h
Method in brief: (§2)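 MTT growth-inhibition assay in human HepG2 hepatocellular, NCI-N87 gastric and MCF-7 breast carcinoma lines, with a doxorubicin positive control. IC50 values are means ± SD from three individual experiments; >10.0 μM was taken as noncytotoxic.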

HepG2 = assay: Cytotoxicity against human HepG2 cells after 72 hrs by MTT assay; assay type: functional, cell-based; details: HepG2, 72 h; method in brief: as §2
MCF7 = assay: Cytotoxicity against human MCF7 cells after 72 hrs by MTT assay; assay type: functional, cell-based; details: MCF7, 72 h; method in brief: as §2
RAW264.7 [5] = assay: Anti-inflammatory activity in mouse RAW264.7 cells assessed as inhibition of LPS-induced TNF-alpha production at 0.4 uM pretreated for 1 hr followed by LPS stimulation measured after 24 hrs by ELISA relative to control; assay type: functional; method in brief: as §1
RAW264.7 [6] = assay: Anti-inflammatory activity in mouse RAW264.7 cells assessed as inhibition of LPS-induced IL-6 production at 10 uM pretreated for 1 hr followed by LPS stimulation measured after 24 hrs by ELISA relative to control; assay type: functional; method in brief: as §1
[7] = Cytotoxicity against mouse RAW264.7 cells assessed as growth inhibition at 50 uM after 72 hrs by MTT assay relative to control; assay type: cell-based; details: read-out: GI
RAW264.7 [8] = assay: Anti-inflammatory activity in mouse RAW264.7 cells assessed as inhibition of LPS-induced TNF-alpha production at 50 uM pretreated for 1 hr followed by LPS stimulation measured after 24 hrs by ELISA relative to control; assay type: functional; method in brief: as §1
RAW264.7 [9] = assay: Anti-inflammatory activity in mouse RAW264.7 cells assessed as inhibition of LPS-induced IL-6 production at 50 uM pretreated for 1 hr followed by LPS stimulation measured after 24 hrs by ELISA relative to control; assay type: functional; method in brief: as §1
RAW264.7 [10] = assay: Anti-inflammatory activity in mouse RAW264.7 cells assessed as inhibition of LPS-induced TNF-alpha production at 10 uM pretreated for 1 hr followed by LPS stimulation measured after 24 hrs by ELISA relative to control; assay type: functional; method in brief: as §1

SMILES | inhibition at 72 h, 2 µM [1] [%] | inhibition at 2 µM (RAW264.7 [2]) [%] | inhibition at 0.4 µM (RAW264.7 [3]) [%] | inhibition at 2 µM (RAW264.7 [4]) [%] | pIC50 (NCI-N87) | pIC50 (HepG2) | pIC50 (MCF7) | inhibition at 0.4 µM (RAW264.7 [5]) [%] | inhibition at 10 µM (RAW264.7 [6]) [%] | inhibition at 72 h, 50 µM [7] [%] | inhibition at 50 µM (RAW264.7 [8]) [%] | inhibition at 50 µM (RAW264.7 [9]) [%] | inhibition at 10 µM (RAW264.7 [10]) [%]
COC(=O)[C@]12CC=C(C)[C@@H](C)[C@@H]1[C@H]1CC[C@@H]3[C@@]4(C)CC[C@H](O)C(C)(C)[C@@H]4CC[C@@]3(C)[C@]1(C(=O)O)CC2 | < 5 | 42.9 | 38.4 | 51 | 5.19 | 5.49 | 5.31 | 39.1 |  |  |  |  | 
CC1(C)CC[C@@]23CC[C@]4(C)[C@@](OC2=O)([C@@H]3C1)[C@H]1O[C@H]1[C@@H]1[C@@]2(C)C[C@@H](O)[C@H](O)[C@@](C)(CO)[C@@H]2CC[C@]14C |  | < 50 | < 50 | < 50 | < 5.00 | < 5.00 | < 5.00 | < 50 | < 50 | < 5 | < 50 | < 50 | < 50
CC1(C)CC[C@]2(C(=O)O)CC[C@]3(C)C(=CC(=O)[C@@H]4[C@@]5(C)C[C@@H](O)[C@H](O)[C@@](C)(CO)[C@@H]5CC[C@]43C)[C@@H]2C1 |  | < 10 |  | 33.8 | < 5.00 | < 5.00 | < 5.00 |  | 35.2 | < 5 | 18.8 | 63 | < 10
C=C1CC[C@]2(C(=O)O)CC[C@]3(C)C(=C[C@@H](OC)[C@@H]4[C@@]5(C)C[C@@H](O)[C@H](O)[C@@](C)(CO)[C@@H]5CC[C@]43C)[C@@H]2[C@H]1C |  | < 50 | < 50 | < 50 | < 5.00 | < 5.00 | < 5.00 | < 50 | < 50 | < 5 | < 50 | < 50 | < 50
CO[C@@H]1C=C2[C@@H]3CC(C)(C)CC[C@]3(C(=O)O)CC[C@@]2(C)[C@]2(C)CC[C@@H]3[C@](C)(C[C@@H](O)[C@H](O)[C@@]3(C)CO)[C@@H]12 |  | 22 |  | 42.3 | < 5.00 | < 5.00 | < 5.00 |  | 64.8 | < 5 | 52.8 | 68.8 | 54.1
C=C1CC[C@]2(C(=O)O)CC[C@]3(C)C(=CC(=O)[C@@H]4[C@@]5(C)C[C@@H](O)[C@H](O)[C@@](C)(CO)[C@@H]5CC[C@]43C)[C@@H]2[C@H]1C |  | < 50 | < 50 | < 50 | < 5.00 | < 5.00 | < 5.00 | < 50 | < 50 | < 5 | < 50 | < 50 | < 50
